Our source for the EC50 and IC50 values is ChEMBL document CHEMBL1141851, “Two bioactive pentacyclic triterpene esters from the root bark of Hibiscus syriacus” (J Nat Prod, 1999).

The term IC50 denotes the concentration that gives 50% inhibition.

The subject of one assay is SW-620. The assay is described as follows: Cytotoxicity against human SW620 cells. Type of assay: functional. As to conditions: read-out: ED50 (the source's name).
Another assay has as its system ACHN. The assay is described as follows: Cytotoxicity against human ACHN cells. Type of assay: functional. As to conditions: read-out: ED50 (the source's name).
A further assay deals with HCT-15. The assay is described as follows: Cytotoxicity against human HCT-15 cells. Type of assay: functional. As to conditions: read-out: ED50 (the source's name).
Another assay relates to NCI-H23. The assay is described as follows: Cytotoxicity against human NCI-H23 cells. As to conditions: read-out: ED50 (the source's name). The assay is classed as functional.
For a further assay, the system named is PC-3. The assay is described as follows: Cytotoxicity against human PC-3 cells. As to conditions: read-out: ED50 (the source's name). Type of assay: functional.
In the next assay the test system is UACC-62. The assay is described as follows: Cytotoxicity against human UACC-62 cells. The assay is classed as functional. As to conditions: read-out: ED50 (the source's name).
A further assay relates to SF-539. The assay is described as follows: Cytotoxicity against human SF-539 cells. Type of assay: functional. As to conditions: read-out: ED50 (the source's name).
The subject of another assay is MCF7. The assay is described as follows: Cytotoxicity against human MCF7 cells. Type of assay: functional. As to conditions: read-out: ED50 (the source's name).
The test system of a further assay is Liver microsomes. The assay is described as follows: Antioxidant activity in rat liver microsomes assessed as inhibition of lipid peroxidation by TBARS assay. The assay is classed as functional, Microsome. The gist of the method:
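Rat liver microsomal suspension ([…]) mixed with 0.2 mM ascorbic acid. Peroxidation was started by adding 100 µM FeSO4·7H2O. Thiobarbituric acid reactive products were read at 532 nm to measure inhibition of lipid peroxidation. The method was adapted with minor modification from an earlier one.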
For orientation: Liver microsomes are a subcellular fraction often used to study metabolism.

The next assay concerns UO-31. The assay is described as follows: Cytotoxicity against human UO-31 cells. The assay is classed as functional. As to conditions: read-out: ED50 (the source's name).

Converted amounts (≈) assume the structure as drawn.

Take `COc1cccc2c1C(=O)c1c(O)c3c(c(O)c1C2=O)C[C@@](O)(C(=O)CO)C[C@@H]3O[C@H]1C[C@H](N)[C@H](O)[C@H](C)O1` [DOXORUBICIN]: the EC50 worked out at 0.1 µg/mL (≈ 0.184 µM) in the assay with SW-620; 0.3 µg/mL (≈ 0.552 µM) with ACHN; 0.6 µg/mL (≈ 1.1 µM) in the assay with HCT-15; 0.1 µg/mL (≈ 0.184 µM) in the assay on NCI-H23; 0.4 µg/mL (≈ 0.736 µM) with PC-3; 0.2 µg/mL (≈ 0.368 µM) in the assay on UACC-62. Further, the EC50 is 0.2 µg/mL (≈ 0.368 µM) in the assay on SF-539 and 0.1 µg/mL (≈ 0.184 µM) with MCF7.
On to VITAMIN E, for which the IC50 in the assay with Liver microsomes was 1.6 µg/mL.
Turning to `CC1(C)CC[C@]2(CO)CC[C@]3(C)C(=CC[C@@H]4[C@@]5(C)CC[C@H](OC(=O)/C=C/c6ccc(O)c(O)c6)[C@@](C)(CO)[C@@H]5CC[C@]43C)[C@@H]2C1`, the EC50 stood at 1 µg/mL (≈ 1.61 µM) with SW-620; 2.1 µg/mL (≈ 3.38 µM) in the assay with ACHN; 1.3 µg/mL (≈ 2.09 µM) in the assay on HCT-15; 1.7 µg/mL (≈ 2.74 µM) in the assay on NCI-H23; 2.2 µg/mL (≈ 3.54 µM) with PC-3; 2.3 µg/mL (≈ 3.7 µM) in the assay with UACC-62. Besides, the figures for the EC50 with UO-31, with SF-539 and with MCF7 were 1.7 µg/mL (≈ 2.74 µM), 2 µg/mL (≈ 3.22 µM) and 1.8 µg/mL (≈ 2.9 µM), respectively. Moreover, in the assay with Liver microsomes, the IC50 turned out to be 1.1 µg/mL (≈ 1.77 µM).
Regarding `CC1(C)CC[C@]2(CO)CC[C@]3(C)C(=CC[C@@H]4[C@@]5(C)CC[C@H](O)[C@@](C)(COC(=O)/C=C/c6ccc(O)c(O)c6)[C@@H]5CC[C@]43C)[C@@H]2C1`, the EC50 in the assay on SW-620 came out at 1.1 µg/mL (≈ 1.77 µM); in the assay on ACHN, 1.2 µg/mL (≈ 1.93 µM); with HCT-15, 0.8 µg/mL (≈ 1.29 µM); in the assay with NCI-H23 it was 2.8 µg/mL (≈ 4.51 µM); in the assay with PC-3 it was 1.6 µg/mL (≈ 2.58 µM); in the assay with UACC-62, 3.9 µg/mL (≈ 6.28 µM). The EC50 was determined as 2 µg/mL (≈ 3.22 µM) in the assay on UO-31, 1.4 µg/mL (≈ 2.25 µM) in the assay with SF-539 and 2.2 µg/mL (≈ 3.54 µM) in the assay on MCF7. Also, in the assay on Liver microsomes, the IC50 turned out to be 2.3 µg/mL (≈ 3.7 µM).
